# Only some compounds are listed: those with a hit (about 2.9% of all), similar ones and a draw of the others.
# M1 ag parental: M1 agonist counterscreen hit in parental CHO-K1 cells | activation, % at 3 µM | AID 602248 | 360,000 compounds, 0.48% hits | Fluo-8 calcium fluorescence; scaled to maximal ATP response, vehicle zero; in the data active = activation above about 15%;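 also: untransfected CHO-K1 host cells lacking M1 receptor as counterscreen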
# OX1R antag-1: blocks the human orexin 1 receptor | inhibition, % at 6.6 µM | AID 485270 | 330,000 compounds, 1.8% hits | O43613 | OX1R-expressing cells, FRET antagonist read-out; in the data active = inhibition mostly above about 38%, no sharp cut-off; inactive = mostly below about 40%;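 also: 0% = agonist challenge alone and 100% = reference antagonist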
# Target sequence (O43613 whole entry, looked up): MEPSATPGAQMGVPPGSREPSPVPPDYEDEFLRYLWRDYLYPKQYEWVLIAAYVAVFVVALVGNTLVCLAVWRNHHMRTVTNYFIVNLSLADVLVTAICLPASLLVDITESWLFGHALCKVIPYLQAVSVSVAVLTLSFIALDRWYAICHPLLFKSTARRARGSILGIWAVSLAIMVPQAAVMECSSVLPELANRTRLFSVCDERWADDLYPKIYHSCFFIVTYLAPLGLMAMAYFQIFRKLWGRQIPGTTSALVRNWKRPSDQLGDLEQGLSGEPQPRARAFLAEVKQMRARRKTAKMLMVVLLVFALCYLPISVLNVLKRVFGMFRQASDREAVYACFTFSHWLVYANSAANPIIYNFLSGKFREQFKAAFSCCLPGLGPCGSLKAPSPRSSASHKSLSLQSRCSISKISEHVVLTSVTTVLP
# OX1R antag-2: antagonists of human orexin 1 receptor | 330,000 compounds, 0.43% hits | inhibition, % at 5 µM | O43613 | AID 434989 | CHO/OX1R cells, Fluo-8 calcium fluorescence, orexin A;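 active = inhibition above its plate's threshold, mean inhibition of all tested compounds on the plate plus 3 SD, cut at about 37% in these data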;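 also: 0% = orexin A challenge wells and 100% = SB-334867-A antagonist wells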
# CHO-K1 Ca antag: nonselective inhibitor or artifact in parental CHO-K1 cells. 360,000 compounds, 0.6% hits. ATP-induced calcium, Fluo-8 fluorescence. AID 602250. inhibition, % at 3 µM;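 active = inhibition above a per-plate cutoff, the plate's mean sample inhibition plus 3 SD, cut at about 24% in these data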;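 also: 0% = DMSO plus EC80 ATP and 100% = DMSO alone without ATP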
# CHO parental Ca: counter-screen: ATP calcium response change in parental CHO cells; parental CHO-K1, ATP-induced calcium, Fluo-8 fluorescence; inhibition, % at 5.6 µM; 330,000 compounds, 0.63% hits; AID 463079;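 active = inhibition above that plate's mean sample inhibition plus 3 SD, cut at about 26% in these data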;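 also: 0% = ATP-challenged DMSO wells and 100% = DMSO wells without ATP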
#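 Material: parental CHO cells / Compound: single nominal dose of 5.6 µM per compound / Signal: Fluo-8 fluorescence / Replicates: singlicate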
# CHO-K1 Ca PAM: nonselective activator or artifact in parental CHO-K1 calcium assay | ATP EC20, Fluo-8 calcium fluorescence; 0% at ATP EC20, 100% at ATP max | activation, % at 3 µM | AID 602247 | 360,000 compounds, 0.02% hits;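 active = activation above the run cutoff, the mean activation of all test compounds plus 3 SD, cut at about 40% in these data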;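 also: peak over basal fluorescence ratio in a 140 s read after ATP addition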
# An asterisk follows results filed as active; . = not tested or not shown.
SMILES,M1 ag parental,OX1R antag-1,OX1R antag-2,CHO-K1 Ca antag,CHO parental Ca,CHO-K1 Ca PAM
COc1ccccc1NC(=O)CN1CCN(C2c3ccccc3-c3ccccc32)CC1,4.2,8.5,-45.5,-27.8,-64.6,48.0*
CCc1cccc(NC(=O)c2ccc(Cn3nc(C)cc3C)o2)c1,-0.2,2.5,-15.1,23.9*,-13.8,-12.1
CCN(CC)c1ccc(Nc2nc(N3CCOCC3)c3ccccc3n2)cc1,1.5,42.2*,3.7,6.6,5.3,17.1
CC(O)C(NS(=O)(=O)c1ccc(Cl)cc1)C(=O)OCC(=O)c1ccc2c(c1)NC(=O)CO2 (centres undefined),1.7,.,.,-12.8,.,12.8
CC(C)c1ccccc1OS(N)(=O)=O,-0.1,29.2,-7.0,-6.1,-8.0,-10.1
O=C(NCC1CCCN1S(=O)(=O)c1cccs1)C(=O)Nc1ccccc1 (centres undefined),1.2,20.0,-13.6,9.4,-10.9,2.1
COc1cccc(NC(=O)CN(C)C(=O)c2ccccc2Sc2ccccc2C#N)c1,5.3,38.8*,23.9,-26.8,-14.3,10.8
CN(C)C(=O)Nc1ccc(Cl)c(Cl)c1,0.9,.,.,-16.0,.,22.0
CC(C)C[C@H](NC(=O)NC1CCCc2ccccc21)C(=O)O (some centres undefined),1.8,6.2,-6.5,-26.5,-1.9,28.0
O=C(Nc1nnc(-c2ccc3c(c2)CCCC3)o1)C1COc2ccccc2O1 (centres undefined),-0.6,15.6,-10.9,25.5*,6.9,-10.3
O=c1oc2ccccc2cc1-c1cn2cccnc2n1,0.1,66.3*,-11.0,0.1,-3.7,9.2
CN(Cc1ccc(Cl)cc1)C(=O)c1ccccc1SCC(=O)N1CCCC1,0.5,.,.,5.1,.,-24.4
O=C(CN1CCC(NC(=O)c2ccccc2F)CC1)Nc1ccc2c(c1)OCCO2,15.7*,13.8,-16.9,6.6,-3.9,9.4
CN(CC(O)COc1c(F)cc(Br)cc1F)C1CCCCC1 (centres undefined),8.5,5.8,-22.2,-7.9,-4.1,20.8
CC(C)(C)C(=O)NC(=S)NNC(=O)c1sc2ccccc2c1Cl,7.1,8.0,69.0*,11.2,40.5*,-7.7
Cc1ccccc1NS(=O)(=O)c1ccc2c(c1)n(C)c(=O)n2C,15.4*,17.1,-25.9,9.1,-5.4,3.8
C=CCSc1nnc(-c2ccc([N+](=O)[O-])cc2)o1,-0.1,41.9,-8.7,-0.4,-2.0,3.1
COCC(=O)OC1CCn2c1nc1c2C(=O)C(C)=C(NC(C)=O)C1=O (centres undefined),0.7,.,.,-10.0,.,5.0
COc1ccc(/C=N/N=C2/NC(=O)C(CC(=O)O)S2)cc1OS(=O)(=O)c1ccccc1 (centres undefined),-0.3,8.4,3.8,-7.8,-7.2,2.7
CCOC(=O)c1nc(C)n(-c2ccc([N+](=O)[O-])cc2)n1,-0.5,48.6*,-31.5,11.2,2.8,-7.7
CSCCC(NS(=O)(=O)c1ccc(Cl)cc1)C(=O)OCc1cccc(Cl)c1 (centres undefined),2.2,11.9,-11.9,-0.8,41.1*,17.4
O=C(CN1C(=O)NC2(CCCC2)C1=O)N1CCN(S(=O)(=O)c2cccc(C(F)(F)F)c2)CC1,0.0,9.0,-8.6,-3.8,-0.2,-14.1
Cc1csc(=O)n1CC(=O)OCC(=O)c1ccc(Br)cc1,0.8,11.4,-11.3,-6.3,-14.5,-4.7
Cc1ccc(Cn2nc(C)cc2C(=O)Nc2ccccc2Cl)cc1,1.8,7.1,-41.0,-11.2,-23.4,-3.4
Cc1cc(C)n2nc(S(=O)(=O)NC(C)(C)C)nc2n1,0.3,9.4,-31.5,3.0,-10.7,0.0
SMILES,M1 ag parental,OX1R antag-1,OX1R antag-2,CHO-K1 Ca antag,CHO parental Ca,CHO-K1 Ca PAM
COc1ccc(OCC(O)Cn2c(=N)n(Cc3ccccc3)c3ccccc32)cc1 (centres undefined),1.6,7.7,-6.7,-4.6,-11.8,13.0
C/C(=N\NC(=O)c1ccc(Br)cc1)C1C(=O)c2ccccc2C1=O,11.9,55.4*,-1.4,-16.9,-2.5,3.0
NC(=O)c1ccsc1NC(=O)CN1CCN(S(=O)(=O)c2ccccc2C(F)(F)F)CC1,16.1*,.,.,-14.4,.,13.1
CCOC(=O)C1=C(COC(=O)c2cc([N+](=O)[O-])ccc2Cl)NC(=O)NC1C (centres undefined),1.9,.,.,-6.8,.,-1.9
CCc1nnc(NC(=O)c2cc3ccccc3oc2=O)s1,3.0,76.6*,-12.8,-3.5,-5.4,7.3
COc1ccc(OC)c(NC(=O)C2CCCN(S(=O)(=O)c3cccc4nsnc34)C2)c1 (centres undefined),1.4,58.4,-11.5,-1.2,2.4,11.1
COc1ccc(C(=O)NNC(=S)NC(=O)C(C)(C)C)cc1,85.7*,5.1,61.8*,14.5,58.2*,-31.3
c1ccc(-c2nc3ccccc3o2)nc1,2.3,8.1,-2.2,-0.9,-5.1,8.2
CC(C)N(CCCNC(=O)Cn1c(=O)c2cccn2c2ccccc21)Cc1ccccc1,0.4,66.3*,28.2,-9.2,-20.9,1.9
Cc1ccc(NC(=S)Nc2ccc(OC(F)F)c(Cl)c2)cc1Cl,6.5,11.8,-3.7,14.6,21.0,1.8
CSCCNC(=O)C1(C)CCN1C(=O)CCc1ccccc1 (centres undefined),0.3,.,.,-8.3,.,7.0
FC(F)Oc1ccc(NC(=S)NCc2ccccc2)cc1,3.4,10.1,-10.2,27.6*,3.4,-13.7
COc1cc(/C=C/C(=O)OCC(=O)Nc2ccccc2Sc2ccc(Cl)cc2)ccc1O,3.2,34.2,28.1,1.2,61.5*,25.7
Cc1cc(NC(=O)CCC(=O)N(CC(=O)NC2CCCC2)Cc2ccccc2Cl)no1,-1.0,11.4,-23.2,48.0*,-16.3,-2.0
Cc1ccc(S(=O)(=O)N/N=C/c2ccc(C(=O)O)cc2)cc1,-0.1,10.7,-1.4,1.0,-17.4,8.4
CC(C)NC(=O)C(Sc1ccccc1)c1ccccc1 (centres undefined),-0.1,5.1,-5.0,23.8*,-11.6,-7.7
Nc1nc(-c2ccccc2)c(-c2ccccc2)n1N,0.6,12.0,19.0,10.6,20.9,-17.5
COc1cc2c(cc1OC)C(c1ccccc1)N(C(=O)c1ccco1)CC2 (centres undefined),0.1,33.0*,2.9,6.6,-12.8,8.6

# High-throughput results (PubChem)
